In ChEMBL document CHEMBL1765047, “Synthesis and in vivo evaluation of (S)-6-(4-fluorophenoxy)-3-((1-[11C]methylpiperidin-3-yl)methyl)-2-o-tolylquinazolin-4(3H)-one, a potential PET tracer for growth hormone secretagogue receptor (GHSR)” (Bioorg Med Chem, 2011):
Calls of active or inactive are those of the source. The calls are words filed in the database; no cut-off is given here.

Assays:
[1] = target: Growth hormone secretagogue receptor type 1 (Homo sapiens, UniProt Q92847); assay: Inhibition of [125I]Ghrelin binding to human Ghrelin receptor expressed in CHO-K1 cells after 60 mins by liquid scintillation spectrometry; assay type: cell-based
Outline: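 Membranes from CHO-K1 cells stably expressing human GHSR, prepared in modified HEPES pH 7.4. 0.25 mg membrane incubated with 0.03 nM [125I]human ghrelin for 60 min at 25°C; nonspecific binding with […]. Filter-bound radioactivity counted by liquid scintillation. Duplicates at multiple concentrations; one-site competition fit for IC50, Ki by Cheng-Prusoff.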

[2] = target: Growth hormone secretagogue receptor type 1 (Mus musculus) (UniProt Q99P50); assay: Binding affinity to mouse Ghrelin receptor in mouse hypothalamus after 90 mins in presence of receptor antagonist (S)-6-(4-Fluorophenoxy)-3-(piperidin-3-ylmethyl)-2-o-tolylquinazolin-4(3H)-one; conditions: tested as the 11C-labelled form
Growth hormone secretagogue receptor type 1 (Mus musculus), sequence (Q99P50 whole entry, looked up): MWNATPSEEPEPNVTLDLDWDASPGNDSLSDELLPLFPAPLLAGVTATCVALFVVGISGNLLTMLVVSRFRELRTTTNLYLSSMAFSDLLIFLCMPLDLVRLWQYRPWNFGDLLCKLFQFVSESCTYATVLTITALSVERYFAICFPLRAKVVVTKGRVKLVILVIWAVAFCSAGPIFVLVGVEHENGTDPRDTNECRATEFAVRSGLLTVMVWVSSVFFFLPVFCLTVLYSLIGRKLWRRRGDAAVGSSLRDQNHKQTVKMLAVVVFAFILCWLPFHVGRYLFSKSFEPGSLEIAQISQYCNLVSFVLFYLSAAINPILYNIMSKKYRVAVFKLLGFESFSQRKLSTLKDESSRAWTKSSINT

Growth hormone secretagogue receptor type 1, sequence (Q92847 whole entry): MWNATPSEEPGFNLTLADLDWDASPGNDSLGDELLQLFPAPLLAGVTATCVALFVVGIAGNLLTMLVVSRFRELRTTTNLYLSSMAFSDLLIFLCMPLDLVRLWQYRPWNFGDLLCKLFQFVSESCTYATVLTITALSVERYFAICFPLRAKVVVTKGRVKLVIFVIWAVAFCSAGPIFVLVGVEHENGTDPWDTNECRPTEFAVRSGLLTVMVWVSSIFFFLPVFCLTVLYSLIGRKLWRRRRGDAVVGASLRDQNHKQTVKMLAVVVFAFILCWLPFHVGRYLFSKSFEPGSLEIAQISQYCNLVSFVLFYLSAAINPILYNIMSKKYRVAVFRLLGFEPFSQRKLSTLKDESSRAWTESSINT

Ki [1]: 22 nM
Activity [2]: Active
SMILES: Cc1ccccc1-c1nc2ccc(Oc3ccc(F)cc3)cc2c(=O)n1C[C@H]1CCCN(C)C1
